The source made the active and inactive calls. The calls are words filed in the database; no cut-off is given here.

One experiment addresses T1, Progesterone receptor (Homo sapiens, UniProt P06401).
T1 sequence (P06401 whole entry): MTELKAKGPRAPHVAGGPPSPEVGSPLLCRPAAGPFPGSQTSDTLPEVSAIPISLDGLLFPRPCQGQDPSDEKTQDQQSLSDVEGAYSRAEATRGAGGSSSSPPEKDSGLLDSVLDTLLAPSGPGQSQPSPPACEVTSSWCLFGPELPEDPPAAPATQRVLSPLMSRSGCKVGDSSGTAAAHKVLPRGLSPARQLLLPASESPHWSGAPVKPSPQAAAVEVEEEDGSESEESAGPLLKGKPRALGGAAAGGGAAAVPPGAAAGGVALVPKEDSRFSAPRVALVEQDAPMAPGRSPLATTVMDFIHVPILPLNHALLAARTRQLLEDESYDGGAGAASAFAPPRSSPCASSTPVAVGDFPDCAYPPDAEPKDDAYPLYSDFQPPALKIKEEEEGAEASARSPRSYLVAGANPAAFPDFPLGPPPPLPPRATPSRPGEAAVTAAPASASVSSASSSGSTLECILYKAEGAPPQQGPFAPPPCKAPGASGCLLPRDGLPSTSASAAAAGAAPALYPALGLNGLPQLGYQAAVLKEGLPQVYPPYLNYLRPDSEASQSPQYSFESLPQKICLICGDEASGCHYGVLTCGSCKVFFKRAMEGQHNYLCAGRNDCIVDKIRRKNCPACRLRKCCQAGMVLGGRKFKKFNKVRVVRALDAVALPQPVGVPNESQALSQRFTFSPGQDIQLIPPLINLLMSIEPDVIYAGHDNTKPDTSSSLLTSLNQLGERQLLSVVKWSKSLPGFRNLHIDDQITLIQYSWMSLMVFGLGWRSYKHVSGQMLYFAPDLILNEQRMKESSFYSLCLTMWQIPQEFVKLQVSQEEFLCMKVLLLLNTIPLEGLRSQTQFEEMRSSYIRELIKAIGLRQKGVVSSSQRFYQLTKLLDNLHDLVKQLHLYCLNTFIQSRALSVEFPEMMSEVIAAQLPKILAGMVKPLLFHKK
The experiment can be described thus: Inhibition of progesterone receptor mediated progesterone-induced alkaline phosphatase activity in human T47D cells. The format is cell-based.
Details: not given
A word on the IC50: it is the concentration that gives 50% inhibition. `CC1(C)OCC(=O)Nc2ccc(-c3cc(F)cc(C#N)c3)cc21` displayed an IC50 of 25 nM.

For `N#Cc1cc(F)cc(-c2ccc3c(c2)C(c2ccco2)(c2ccco2)OCC(=O)N3)c1`, half-maximal inhibition (IC50) was put at 13.3 nM.

`CCC1(c2ccco2)OCC(=O)Nc2ccc(-c3cc(F)cc(C#N)c3)cc21` (centres undefined) displayed an IC50 of 11.8 nM.

The next experiment has as its target T2, Estrogen receptor (Homo sapiens) (UniProt P03372).
T2 sequence (whole entry): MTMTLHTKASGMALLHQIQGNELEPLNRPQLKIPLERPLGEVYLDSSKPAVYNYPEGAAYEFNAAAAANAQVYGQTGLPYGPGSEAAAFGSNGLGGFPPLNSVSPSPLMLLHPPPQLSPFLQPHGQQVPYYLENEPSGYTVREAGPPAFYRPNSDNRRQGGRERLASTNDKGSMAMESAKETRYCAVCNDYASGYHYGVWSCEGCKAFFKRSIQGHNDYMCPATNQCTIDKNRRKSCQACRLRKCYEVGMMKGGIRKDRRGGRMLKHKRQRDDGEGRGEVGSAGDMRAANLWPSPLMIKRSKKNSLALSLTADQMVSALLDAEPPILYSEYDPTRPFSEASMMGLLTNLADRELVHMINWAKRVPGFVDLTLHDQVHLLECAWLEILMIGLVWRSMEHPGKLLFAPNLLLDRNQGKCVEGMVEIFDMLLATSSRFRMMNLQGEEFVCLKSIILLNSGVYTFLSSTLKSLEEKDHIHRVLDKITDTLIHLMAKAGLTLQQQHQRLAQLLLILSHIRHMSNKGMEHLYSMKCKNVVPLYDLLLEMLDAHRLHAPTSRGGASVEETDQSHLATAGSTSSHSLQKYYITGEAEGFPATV
The experiment can be described thus: Antagonist activity at cloned estrogen receptor-ligand binding domain expressed in african green monkey COS7 cells by GAL4 luciferase reporter assay upto 10 uM. The format is cell-based. To be noted: COS-7. Summed up: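 COS-7 cells in phenol red-free DMEM with 10% charcoal/dextran-treated FBS were transfected for 16 h with a GAL4-DBD/receptor-LBD fusion plasmid and a GAL4_UAS (5 copies, E1b TATA) luciferase reporter, 50 ng/well each. Cells were then given compound for 20 h, and luciferase activity was read from cell lysates by luminometer.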
(In general: In a reporter assay the amount or activity of a reporter protein is the signal.)
With `CC1(C)OCC(=O)Nc2ccc(-c3cc(F)cc(C#N)c3)cc21`, the result was inactive.

Regarding `N#Cc1cc(F)cc(-c2ccc3c(c2)C(c2ccco2)(c2ccco2)OCC(=O)N3)c1`, the result was inactive.

For `CCC1(c2ccco2)OCC(=O)Nc2ccc(-c3cc(F)cc(C#N)c3)cc21` (centres undefined), the outcome was inactive.

The next experiment has as its target T3, Androgen receptor (Homo sapiens, UniProt P10275).
T3 sequence (P10275 whole entry): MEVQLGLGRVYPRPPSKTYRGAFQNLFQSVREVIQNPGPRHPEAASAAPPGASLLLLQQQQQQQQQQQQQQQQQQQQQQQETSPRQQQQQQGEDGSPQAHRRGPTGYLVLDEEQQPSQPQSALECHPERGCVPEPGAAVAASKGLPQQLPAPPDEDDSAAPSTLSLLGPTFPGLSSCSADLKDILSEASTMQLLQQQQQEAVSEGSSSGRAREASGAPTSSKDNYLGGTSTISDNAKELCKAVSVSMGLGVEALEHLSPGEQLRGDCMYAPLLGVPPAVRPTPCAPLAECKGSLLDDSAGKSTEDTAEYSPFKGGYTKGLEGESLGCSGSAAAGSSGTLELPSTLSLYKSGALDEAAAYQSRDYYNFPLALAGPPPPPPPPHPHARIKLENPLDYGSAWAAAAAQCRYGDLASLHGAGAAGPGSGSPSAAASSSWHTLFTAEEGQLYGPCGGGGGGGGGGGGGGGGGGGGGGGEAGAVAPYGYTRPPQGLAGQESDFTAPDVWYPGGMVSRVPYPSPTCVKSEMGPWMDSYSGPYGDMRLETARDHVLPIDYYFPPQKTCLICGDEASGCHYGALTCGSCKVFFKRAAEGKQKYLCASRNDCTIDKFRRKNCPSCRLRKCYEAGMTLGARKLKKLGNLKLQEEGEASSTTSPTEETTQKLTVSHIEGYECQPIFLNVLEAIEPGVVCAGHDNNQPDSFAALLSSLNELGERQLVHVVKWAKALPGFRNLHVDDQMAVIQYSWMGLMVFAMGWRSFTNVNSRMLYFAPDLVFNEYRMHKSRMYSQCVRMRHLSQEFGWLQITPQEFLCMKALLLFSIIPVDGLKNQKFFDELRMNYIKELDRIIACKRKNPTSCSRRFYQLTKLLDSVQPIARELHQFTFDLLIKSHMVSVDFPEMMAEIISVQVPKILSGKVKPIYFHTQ
Details: not given
In turn, `CC1(C)OCC(=O)Nc2ccc(-c3cc(F)cc(C#N)c3)cc21` registered an IC50 greater than 3000 nM.

On to `N#Cc1cc(F)cc(-c2ccc3c(c2)C(c2ccco2)(c2ccco2)OCC(=O)N3)c1`, for which the IC50 was greater than 3000 nM.

For `CCC1(c2ccco2)OCC(=O)Nc2ccc(-c3cc(F)cc(C#N)c3)cc21` (centres undefined), the midpoint of inhibition, the IC50, lay at 690 nM.

The record behind these values is ChEMBL document CHEMBL1157410, “7-aryl 1,5-dihydro-benzo[e][1,4]oxazepin-2-ones and analogs as non-steroidal progesterone receptor antagonists” (Bioorg Med Chem, 2008).
